# Entries after “also recorded” stand apart in the source; their conditions may differ. Read-outs that look alike come from different tables or passages of the source.
# Key:
# TNF-α [1] = details: read-out: Kd TNF-α; cited from earlier work
# TNFR1 [2] = details: cited from earlier work
# TNF-α [3] = biological target: TNF-α (Homo sapiens, UniProt P01375); test: SPR-based binding assay, immobilized TNF-α; details: read-out: Kd (μM) TNF-α, 2–128 μM, PBS with 5% DMSO
# Summary of the method: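 Human TNF-α at 50 μg/mL in 10 mM sodium acetate, pH 5.0, amine-coupled to a CM5 chip. Hits were screened at 50 μM in PBS running buffer with 5% DMSO. A 2–128 μM concentration series was injected for 120 s, with 120 s dissociation. Kd came from fitting the sensorgrams in evaluation software. Representative of three independent experiments.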
# L929 cells = test: TNF-α-induced L929 cytotoxicity; format: cell-based; details: 25–200 μM, 10 ng/mL TNF-α and 1 μg/mL actinomycin D, 18 h
# Summary of the method: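 L929 cells seeded at 2.0 × 10⁴ cells/well and cultured overnight. Test compound (25–200 μM) was premixed with 10 ng/mL TNF-α plus 1 μg/mL actinomycin D, then added for 18 h. Viability was read by microscopy and CCK-8 (OD 450 nm). %I = (OD AMD+TNF+compound − OD AMD+TNF)/(OD AMD − OD AMD+TNF) × 100. Three independent experiments in triplicate, mean ± SEM.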
# TNFR1 [4] = biological target: T1, TNFR1 (Homo sapiens, UniProt P19438); test: SPR-based binding assay, immobilized TNFR1; details: read-out: Kd for TNFR1, 4 to 256 μM, steady-state affinity model
# T1 sequence (P19438 30-455): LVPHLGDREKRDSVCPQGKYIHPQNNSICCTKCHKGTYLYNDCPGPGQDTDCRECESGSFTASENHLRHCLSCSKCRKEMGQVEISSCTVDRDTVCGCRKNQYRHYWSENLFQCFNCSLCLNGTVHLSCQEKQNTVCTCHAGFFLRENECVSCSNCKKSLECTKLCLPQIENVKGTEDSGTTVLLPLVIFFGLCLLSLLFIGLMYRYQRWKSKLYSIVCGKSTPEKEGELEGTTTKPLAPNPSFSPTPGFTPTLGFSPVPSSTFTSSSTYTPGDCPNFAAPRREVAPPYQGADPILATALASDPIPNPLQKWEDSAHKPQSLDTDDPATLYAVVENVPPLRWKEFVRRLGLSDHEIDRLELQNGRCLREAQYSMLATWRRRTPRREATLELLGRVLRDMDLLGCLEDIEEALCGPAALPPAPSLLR
# Summary of the method: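 Human TNFR1 in 10 mM sodium acetate, pH 5.5, amine-coupled to a CM5 chip. Single-concentration screen at 50 μM in PBS with 5% DMSO, 120 s injection at 30 μL/min. For affinity, 4–256 μM in the same buffer was passed over reference and active channels at 30 μL/min, with 120 s association and 120 s dissociation. Kd from a steady-state affinity fit.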
# Chain of TNF-α (Homo sapiens, UniProt P01375) (P01375 77-233 limits assumed): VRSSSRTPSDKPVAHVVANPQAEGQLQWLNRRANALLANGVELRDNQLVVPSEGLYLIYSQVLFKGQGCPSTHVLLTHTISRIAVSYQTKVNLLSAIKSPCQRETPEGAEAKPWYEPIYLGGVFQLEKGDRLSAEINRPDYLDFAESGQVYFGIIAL
Compound,Kd (TNF-α [3]),Inhibition of TNF-α-mediated cytotoxicity on L929 cells (in words) (L929 cells),also measured
Cc1cc2occ(CN(C)CCN(C)Cc3cn(-c4cccc(C(F)(F)F)c4)c4ccccc34)c(=O)c2cc1C [SPD-304],,,Kd (TNF-α [1]): 5.36 µM
TNF-α,,,Kd (TNFR1 [2]; read-out: Kd for binding of TNF-α to TNFR1): 0.00176 µM
O=c1c(N=Nc2nc3ccccc3s2)c(-c2ccccc2)[nH]n1-c1ccc([N+](=O)[O-])cc1 [Compound T1],11 µM,dose-dependent inhibition; also recorded: activities similar to that of C87,
O=C(O)CCC(=O)Nc1sc2c(c1C(=O)Nc1cccc3ccccc13)CCCC2 [Compound T4],113 µM,no activity,
O=C(NCc1ccc2c(c1)OCO2)C1CCCN(c2ncnc3nc[nH]c23)C1 (centres unmarked) [Compound R1],,dose-dependent inhibition; also recorded: activities similar to that of C87,Kd (TNFR1 [4]): 16 µM
O=C1Nc2c(S(=O)(=O)Nc3ccccc3)cc(S(=O)(=O)Nc3ccccc3)c3cccc1c23 [Compound T2],58 µM,no activity,
physcion-8-O-β-D-monoglucoside [reference compound],,,Kd (TNFR1 [2]; read-out: Kd TNFR1): 0.376 µM

# Reference: article PMC6732210 (Journal of chemical information and modeling, 2017)
